This is a sample that favours compounds with a hit; in the whole collection about 9.6% have one here.
bCat KO growth: primary screen for growth suppressors in beta-catenin knockout HCT116 cells (colon tumor, human). HCT116 beta-catenin knockout viability, CellTiter-Glo, 60 h; active compounds read low. viability, % at 10 µM. actives 1.5% (n = 140,000). AID 818, 2007;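 active = viability at or under a set limit, the compound median less 4 SD, cut at about 6% in these data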;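 note: 0% = Hyamine 1622 control at 20 µM and 100% = untreated cell control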
TNAP inh no acc: human TNAP enzyme inhibitors, primary screen, biochemical, luminescent, no phosphate acceptor, uHTS; Alkaline phosphatase, tissue-nonspecific isozyme (Homo sapiens), P05186; inhibition, % at 20 µM; actives 0.26% (n = 200,000); purified TNAP, CDP-star luminescence, 30 min;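 active = tissue-nonspecific alkaline phosphatase inhibition above about 50% at 20 µM in the single-dose screen, limit read from the data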;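 note: 0% = DMSO negative control and 100% = EDTA positive control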
Target sequence (P05186 whole entry, looked up): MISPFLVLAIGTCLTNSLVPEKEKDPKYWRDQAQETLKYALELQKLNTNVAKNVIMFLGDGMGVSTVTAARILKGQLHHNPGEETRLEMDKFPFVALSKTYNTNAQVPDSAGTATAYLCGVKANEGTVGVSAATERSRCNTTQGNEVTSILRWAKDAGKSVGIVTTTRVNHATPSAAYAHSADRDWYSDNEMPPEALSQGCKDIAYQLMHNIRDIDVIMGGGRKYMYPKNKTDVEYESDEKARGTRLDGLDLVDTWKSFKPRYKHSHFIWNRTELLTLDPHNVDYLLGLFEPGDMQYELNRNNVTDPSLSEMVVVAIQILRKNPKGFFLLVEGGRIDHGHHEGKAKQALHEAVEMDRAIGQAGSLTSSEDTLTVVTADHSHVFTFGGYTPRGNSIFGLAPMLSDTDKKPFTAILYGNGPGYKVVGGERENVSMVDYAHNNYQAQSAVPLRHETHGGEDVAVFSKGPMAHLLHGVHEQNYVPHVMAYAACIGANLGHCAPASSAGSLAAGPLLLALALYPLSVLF
TNAP act hiacc: TNAP activators at high phosphate acceptor level, primary screen, biochemical, luminescence, uHTS; purified TNAP, CDP-star luminescence, 1 M DEA, 30 min; active compounds read high; 0 = EDTA background, 1 = DMSO-only activity; activation factor at 20 µM; 200,000 tested, under 10 active; AID 1136, 2008;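 active = activation factor at least 2 at 20 µM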
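Measured by: Luminescent substrate turnover signal | Test system: Human TNAP | Input: TNAP 1/800 final | Dosing: 20 µM single point | Schedule: 30 min, room temperature | Controls: EDTA wells as negative control, DMSO wells as positive control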
TNAP inh hiacc: human TNAP enzyme inhibitors, primary screen, biochemical, luminescent, high phosphate acceptor level, uHTS; purified TNAP, CDP-star luminescence, 1 M DEA; inhibition, % at 20 µM; actives 0.03% (n = 200,000); AID 1135, 2008;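 active = over 50% inhibition of tissue-nonspecific alkaline phosphatase at 20 µM in the single-dose screen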;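 note: plate controls were DMSO wells for no effect and EDTA-quenched wells as full inhibition for full effect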
L major viab: Leishmania major promastigote growth inhibition, primary screen. inhibition, % at 10 µM. actives 9% (n = 200,000). Leishmania major promastigotes, resazurin fluorescence viability; in the data active = inhibition above about 50%;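 note: promastigotes grown with compound for 44 hours at 28 °C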
PTEN del growth: growth suppression of PTEN-null HCT116, primary screen, cell-based, CellTiter-Glo. HCT116 PTEN-null viability, 60 h; active compounds read low. viability, % at 10 µM. actives 1.2% (n = 140,000). AID 827, 2007;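 active = viability at or below a set limit, 4 SD under the median of all tested compounds, cut at about 3.7% in these data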;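 note: PTEN knockout HCT116 line with beta catenin targeted HCT116 as companion control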
* hit, by the source's call; x = no result given.

SMILES | bCat KO growth | TNAP inh no acc | TNAP act hiacc | TNAP inh hiacc | L major viab | PTEN del growth
O=[N+]([O-])c1cccc(/C=N/Nc2ccccn2)c1 | x | 2 | 1 | 0 | 19 | x
CCOc1ccc(NC(=O)C2CC(C)=C(C)CC2C(=O)O)cc1 (stereo unspecified) | 95 | -13 | 1.1 | -5 | 81* | 85
c1ccc2c(c1)oc1c(NCCCn3ccnc3)ncnc12 | 99 | 3 | 1.1 | -6 | 94* | 100
Cc1cccc(N(CC(=O)Nc2ccccc2-c2ccccc2)S(=O)(=O)c2ccccc2)c1C | 63 | -1 | 1 | -1 | 50* | 80
CCCNC(=O)Cn1c(=O)/c(=C\c2ccc(-c3cccc([N+](=O)[O-])c3)o2)s/c1=C\C(=O)C(C)(C)C | 70 | 18 | 0.8 | 22 | 63* | 65
Cc1c(C=O)c2ccccn2c1C(=O)c1cccc([N+](=O)[O-])c1 | x | -6 | 1 | -1 | 5 | x
O=S(=O)(NC1CCCCC1Nc1ccc(Cl)cc1)c1ccccc1 (stereo unspecified) | 74 | -4 | 1 | -4 | 91* | 64
OC(COc1ccc(Br)cc1)CN1CCOCC1 (stereo unspecified) | 100 | -9 | 1 | -2 | -2 | 103
CNC(=O)CSc1nnc(C(C)C)n1C | x | -7 | 1 | -4 | -9 | x
CC(C)CN1C2CCCC1CC(NC(=S)NCc1ccco1)C2 (stereo unspecified) | x | -15 | 1 | -3 | 34 | x
CCn1c(Cc2cccs2)nnc1SCC(=O)NC(C)(C)C | x | -20 | 1 | -4 | 0 | x
COc1ccc(CNC(=O)COC(=O)CCc2c[nH]c3ccccc23)cc1 | x | -8 | 1 | 0 | 3 | x
O=C1[C@H]2[C@H]3[C@H](O)[C@H](O)C/C(=N\OC[C@@H](O)COCc4ccco4)[C@@H]3CC[C@H]2C(=O)N1c1ccc(F)cc1F | 0.3* | 1 | 1 | 2 | -2 | 79
COC(=O)c1ccc(NC(=O)Nc2ccc(F)cc2)cc1 | 84 | -4 | 1.1 | -9 | -8 | 81
Cc1ccc2nc(C(F)(F)F)c(C#N)c(N)c2c1 | 3.6* | -11 | 1 | -5 | 68* | 4
O=C(COC(=O)c1ccc[nH]c1=O)c1ccc(Cl)s1 | 87 | -3 | 1 | -2 | -7 | 86
COc1ccc(CSCC(=O)N/N=C/c2ccccc2O)cc1 | x | 12 | 1 | -4 | 68* | x
Nc1cc(Cl)nc(N/N=C/c2c(O)ccc3ccccc23)n1 | 14 | -14 | 1 | 1 | 91* | 9
COc1cc(CNCCN2CCOCC2)ccc1OCc1cccc(Cl)c1 | 78 | 2 | 1 | -2 | 95* | 94
Cn1nc(C(=O)Nc2nc3ccccc3[nH]2)ccc1=O | x | -38 | 1 | -2 | -1 | x
COc1ccc(OC)c(-c2csc(NC(=O)CSc3ccc([N+](=O)[O-])cc3)n2)c1 | 85 | -8 | 1 | -1 | 85* | 75
CCN1C(=O)c2cccc3c(S(=O)(=O)NCc4cccnc4)ccc1c23 | 84 | -12 | 1 | -4 | 70* | 75
CSc1nc2c(c(C(F)(F)F)n1)CC(C)CC2 (stereo unspecified) | 100 | -9 | 1 | -1 | -8 | 97
NNC(=O)c1ccc2nc(-c3ccc(Br)cc3)cn2c1 | x | -13 | 1 | -2 | 54* | x
CCOC(=O)c1cnc(-n2nc(C)cc2C)nc1NCc1ccccc1 | 9 | -3 | 1 | -3 | 90* | 15
SMILES | bCat KO growth | TNAP inh no acc | TNAP act hiacc | TNAP inh hiacc | L major viab | PTEN del growth
CC(=O)Nc1nc2ccccc2n1Cc1ccccc1C | 17 | -5 | 1 | -4 | 96* | 13
O=c1c(Cl)c(Cl)cnn1Cc1ccc(F)cc1 | x | -5 | 1 | -5 | 73* | x
N[C@@H](CO)c1nnc([C@H](CC(=O)O)NC(=O)C2CCNCC2)o1 | x | -12 | 1 | -5 | -2 | x
Cc1cc(C)n2nc(CCCCc3nc4nc(C)cc(C)n4n3)nc2n1 | x | -1 | 1 | -4 | -3 | x
COc1ccc(-n2cnnc2SCC(=O)Nc2cc(S(=O)(=O)N3CCCCC3)ccc2C)cc1 | 90 | -4 | 1.1 | -8 | 67* | 95
NCCc1c(-c2ccccc2)n(-c2ccccc2)c2ccccc12 | x | -13 | 1.1 | -6 | 101* | x
CC(C)c1ccc(-c2nn(-c3ccccc3)cc2C2C(C#N)=C(N)OC3=C2C(=O)CC(C)(C)C3)cc1 (stereo unspecified) | 40 | -8 | 1 | -2 | 77* | 27
CC(C)(C)OC(=O)N1CCCC1C(=O)NCCc1ccccc1 (stereo unspecified) | 88 | -4 | 1 | 3 | -2 | 95
CCC(CC)c1nnc(NC(=O)C2CC(=O)N(c3ccc4c(c3)OCCO4)C2)s1 (stereo unspecified) | 99 | -5 | 1 | -2 | -5 | 93
Cc1c(C(=O)NCCCN2CCOCC2)oc2c1C1(CCC2)SCCS1 | 82 | -3 | 1 | -1 | 88* | 90
COc1ncccc1-c1nnn(-c2ccccc2)n1 | x | -7 | 1 | -2 | -2 | x
Cc1nc2nc(SCC(=O)c3cccc([N+](=O)[O-])c3)[nH]c2cc1Br | 91 | 10 | 1 | 2 | 21 | 80
CC(=O)N1CCN(c2ccc(NC(=O)c3ccc(Br)o3)cc2Cl)CC1 | x | -6 | 1 | -1 | 9 | x
NC(=O)NC(c1ccccc1)c1cccc2ccccc12 (stereo unspecified) | 122 | -13 | 1 | -3 | 1 | 104
COc1ccccc1NC(=O)COc1ccc(/C=N/NC(=O)CSCc2ccc(Cl)cc2)cc1 | 3.2* | -11 | 1 | 0 | 10 | 2.2*
Cn1c(=O)c(C(=O)CCl)c(N)n(CC2CC2)c1=O | 80 | -8 | 1 | 0 | 21 | 89
C/C(=N\NC(=O)c1ccc(F)cc1)c1ccc(N2CCOCC2)cc1 | x | -14 | 1 | -5 | -5 | x
CCCCN(CC)S(=O)(=O)c1ccc(C(=O)N=c2sc3cc(NC(C)=O)ccc3n2C)cc1 | 0.6* | -6 | 1 | 3 | -2 | 0.7*
COc1ccc(/C=C2\COc3ccccc3C2=O)cc1OC | 1.6* | -16 | 1 | -2 | 100* | 1.1*

From PubChem BioAssay
